PERK inhibitor: human PERK inhibition, primary cell-based screen; hit rate 0.17% among 220,000; inhibition, % at 5.6 µM; CHO PERK-DD fusion, SEAP luminescence translation reporter; Q9NZJ5;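 active = inhibition above the mean inhibition of all tested compounds plus 3 SD, set separately per screening campaign, cut at about 2.9% in these data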;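 also: PERK kinase domain activated by AP20187 dimerizer at 100 nM; 0% = DMSO with dimerizer and 100% = rapamycin at 8.4 µM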
NF-kB expr up: compounds increasing NF-kB expression in human neuronal cells; NF-kB reporter expression; stronger effect = higher value; fold change at 12.5 µM; hit rate 1.6% among 190,000; in the data active = fold change above about 3.3
MDM2 E3 inh: inhibitors of human Mdm2 E3 ubiquitin ligase | cell-based MDM2 ubiquitination luciferase reporter, 2 h; 0 = plate control, 100 = twice control, blank-subtracted | signal enhancement, % at 5 µM | hit rate 0.11% among 210,000;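 active = signal enhancement of 30% or more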;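 also: luminescence tracks abundance of the self-degrading MDM2-luciferase fusion protein; higher signal means inhibition of MDM2 E3 ligase activity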
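Test system: stable mammalian line carrying autodegrading MDM2–luciferase fusion reporter; quantity: 2000 cells in each well; times: 4 h cell settling then 2 h compound exposure, 37 °C; detection: luminescence with SteadyLite reagent, 15 min at room temperature; evaluation: percent signal gain over controls, blank-subtracted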
AHR activator: activators of human aryl hydrocarbon receptor | AHR-responsive luciferase reporter cells, luminescence | activation, % at 5 µM | hit rate 2.5% among 320,000 | P35869; in the data active = activation above about 47%;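 also: 0% = vehicle wells and 100% = reference agonist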
Target sequence (P35869 whole entry, looked up): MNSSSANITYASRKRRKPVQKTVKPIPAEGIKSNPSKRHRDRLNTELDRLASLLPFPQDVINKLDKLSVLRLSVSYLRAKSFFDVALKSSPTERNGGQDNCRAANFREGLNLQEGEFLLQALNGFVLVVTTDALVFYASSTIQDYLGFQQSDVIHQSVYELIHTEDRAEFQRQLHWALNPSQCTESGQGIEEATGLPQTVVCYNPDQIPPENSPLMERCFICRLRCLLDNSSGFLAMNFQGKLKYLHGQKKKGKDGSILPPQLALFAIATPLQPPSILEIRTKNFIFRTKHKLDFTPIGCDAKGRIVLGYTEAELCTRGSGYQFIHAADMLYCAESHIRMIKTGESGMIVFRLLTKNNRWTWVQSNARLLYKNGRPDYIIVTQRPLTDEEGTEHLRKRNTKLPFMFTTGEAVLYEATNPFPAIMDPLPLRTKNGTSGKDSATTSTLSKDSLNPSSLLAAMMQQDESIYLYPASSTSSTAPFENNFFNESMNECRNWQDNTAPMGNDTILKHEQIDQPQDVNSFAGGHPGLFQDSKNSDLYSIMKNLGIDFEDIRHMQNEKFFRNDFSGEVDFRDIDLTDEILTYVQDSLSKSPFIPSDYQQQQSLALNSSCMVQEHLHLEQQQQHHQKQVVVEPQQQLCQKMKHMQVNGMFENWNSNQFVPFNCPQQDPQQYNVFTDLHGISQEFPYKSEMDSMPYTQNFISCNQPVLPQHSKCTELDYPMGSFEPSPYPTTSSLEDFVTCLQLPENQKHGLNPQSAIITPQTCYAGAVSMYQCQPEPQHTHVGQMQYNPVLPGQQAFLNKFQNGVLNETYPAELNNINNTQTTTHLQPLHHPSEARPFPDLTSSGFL
APP 5'UTR act: activates APP 5'UTR luciferase reporter. SH-SY5Y APP 5'UTR luciferase reporter, luminescence; zero percent = DMSO vehicle wells. activation, % at 2 µM. hit rate 1% among 190,000;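 active = activation above a set limit, based on mean plus 3 SD of controls, cut at about 140% in these data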
STAT1 act: activators of IFN-gamma induced STAT1 signaling; NIH 3T3 STAT1-luciferase reporter, luminescence; 100% = IFN-gamma alone, no compound; activation (% of control), % at 5.5 µM; hit rate 2.6% among 200,000; AID 932;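 active = activation above the screen-wide mean activation plus 3 SD, cut at about 130% in these data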;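 also: raw ratio to IFN-gamma control signal so 100% means no change and 0% no light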
STAT1 activ conf: STAT1 activation, confirmation assay; shares compounds with STAT1 act; NIH 3T3 STAT1-luciferase reporter, IFN-gamma potentiation, luminescence; 100% = IFN-gamma EC80 alone, no compound; activation (% of control), % at 5.7 µM; hit rate 97% among 1,200;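 active = activation above a set limit carried over from the earlier primary STAT1 screen, cut at about 140% in these data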;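 also: simple ratio to median IFN-gamma plus DMSO wells so 0% means no light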
NFkB act: counter-screen for STAT1 activators: NF-kappaB activation | shares compounds with STAT1 act | HEK293T NF-kB luciferase reporter, TNF-alpha stimulated, luminescence; 100% = TNF-alpha with vehicle only | activation (% of control), % at 5.7 µM | hit rate 43% among 1,200;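 active = activation above the mean of solvent-only control wells plus 3 SD, set per campaign, cut at about 130% in these data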;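 also: TNF-alpha given at a submaximal dose yielding about 80% of full reporter signal; values are well signal over median control so 100% means no change and 0% no light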
STAT3 act 2: activates human STAT3, counter-screen to STAT1 activators; shares compounds with STAT1 act; U3A cells STAT3-luciferase reporter, IL-6, luminescence; cells lack STAT1; 100 = IL-6 alone, no compound effect; activation (% of control), % at 5.7 µM; hit rate 46% among 1,200; AID 1316;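 active = activation above the solvent-only control well mean plus 3 SD, set per plate batch, cut at about 110% in these data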;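 also: 0% = no luminescence and 100% = median IL-6 plus DMSO wells; higher means more STAT3 reporter activation so hits are non-selective activators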
AHR act confirm: confirmation of human aryl hydrocarbon receptor activators | shares compounds with AHR activator | human cells, AHR-responsive luciferase reporter, luminescence | activation, % at 9 µM | hit rate 87% among 2,300; in the data active = activation above about 49%;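 also: HepG2 hepatoma cells carrying a DRE-driven firefly luciferase reporter; 0% = vehicle wells and 100% = reference agonist wells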
PXR counter: activates human PXR in AHR activator counter-screen; shares compounds with AHR activator; cell-based PXR reporter, luciferase luminescence; activation, % at 11.6 µM; hit rate 88% among 2,300; AID 434939; in the data active = activation above about 11%;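 also: human hepatoma DPX-2 cells expressing full-length human PXR; 0% = DMSO and 100% = reference agonist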
* marks the source's active call; other numbers are inactive results; . = no result shown. In the library only some 4.5% were active in any assay of this set; here they are far more common.

SMILES | PERK inhibitor | NF-kB expr up | MDM2 E3 inh | AHR activator | APP 5'UTR act | STAT1 act | STAT1 activ conf | NFkB act | STAT3 act 2 | AHR act confirm | PXR counter
O=C(N=C1c2ccccc2CN1c1ccc(F)c(Cl)c1)c1cccnc1Cl | 0 | 1.1 | 8 | 123* | 45 | 126 | . | . | . | 113* | 158*
COc1ccc(/C=N/Nc2ncc(Br)cn2)c(OC)c1 | 1 | 3.7* | -18 | 10 | 42 | 165* | 204* | 134* | 114* | . | .
CCCCN1CC(=O)N2[C@H]3c4cc(C)ccc4OC[C@@H]3[C@H](C(=O)OCC)[C@]2(C)C1=O | . | . | . | 0 | . | . | . | . | . | . | .
O=C(NCc1ccc(Cl)cc1)C(=O)c1cn(CC(=O)N2CCOCC2)c2ccccc12 | . | . | . | 2 | . | . | . | . | . | . | .
N#CCC(=O)Nc1ccc(C(=O)OCC(=O)c2ccc3c(c2)OCO3)cc1 | . | . | . | 2 | . | . | . | . | . | . | .
Cc1ccc(-c2nc(Nc3ccccc3)n[nH]2)cc1 | 0 | 10* | -44 | 122* | 188* | 193* | 290* | 153* | 122* | 111* | 8
Nc1[nH]n2c(=O)c3c(nc2c1N=Nc1ccccc1)CCCC3 | -2 | 0.82 | -7 | 11 | -4 | 106 | . | . | . | . | .
Cc1ccc(S(=O)(=O)N(C)C)cc1NC(=O)C(C)OC(=O)c1cc[n+]([O-])cc1 (stereo unspecified) | . | . | . | 1 | . | . | . | . | . | . | .
COc1ccc(C(=O)Nc2ccc3c(c2)Cc2ccccc2-3)cc1 | 1 | 1.2 | -13 | 1 | -8 | 99 | . | . | . | . | .
CCOc1ccc(-n2nc3cc(C)c(N)cc3n2)cc1 | . | . | . | 39 | . | . | . | . | . | . | .
CCCC[n+]1c(-c2ccc(Cl)cc2Cl)csc1Nc1ccccc1 | 1 | 0.66 | -2 | 3 | -2 | 102 | . | . | . | . | .
COc1cccc(-c2cn3nc4c(nc3n2)CCCC4)c1 | 1 | 3.6* | -9 | 16 | 170* | 160* | 191* | 111 | 89 | . | .
Nc1c(Cl)cc(C2=NCCn3nc4cc([N+](=O)[O-])ccc4c32)cc1Cl | . | . | . | 118* | . | . | . | . | . | 104* | 54*
O=C1C(c2cc(=O)c3ccccc3[nH]2)=C(O)c2ccccc21 | -1 | 7* | -14 | 167* | 144* | 191* | 193* | 125 | 118* | 191* | 25*
CC(NC(=O)C(C)N1CCN(S(=O)(=O)c2ccccc2)CC1)c1ccccc1 (stereo unspecified) | . | . | . | 1 | . | . | . | . | . | . | .
CC(C)(C)OC(=O)N/N=C\C=C\c1ccc2c(c1)OCO2 | 0 | 1.1 | -22 | 36 | . | 158* | 185* | 130 | 111* | . | .
C=CCOc1ccc(C2NC(=S)NC3=C2CCc2ccccc23)cc1 (stereo unspecified) | 1 | . | -17 | 0 | . | . | . | . | . | . | .
O=C(c1cccc([N+](=O)[O-])c1)c1cc2ccccc2o1 | 1 | 1.9 | -3 | -4 | 19 | 109 | . | . | . | . | .
S=C1NC2(CCS1)Oc1ccccc1C1CC(c3ccccc3)=NN12 (stereo unspecified) | 0 | . | -5 | . | . | . | . | . | . | . | .
Cc1ccc(/C=N/Nc2nc3ccccc3s2)o1 | 1 | 6.4* | -63 | 111* | 167* | 154* | 264* | 107 | 129* | 113* | 14*
CN(c1ccccc1)c1ccc(/C=N/N2CCOCC2)cc1 | 1 | 6.8* | -13 | 2 | 97 | 172* | 197* | 129 | 108 | . | .
O=C(Nc1ccc2c(c1)CCC2)c1ccc(F)cc1 | 1 | 8.5* | -33 | 14 | 197* | 174* | 233* | 114 | 87 | . | .
O=c1c2ccccc2cnn1-c1ccc(Cl)cc1 | 0 | 5.1* | -25 | 133* | 117 | 166* | 192* | 131 | 128* | 117* | 47*
Cc1ccccc1/C=N/NC(=O)c1sccc1C | 1 | 5* | -13 | 28 | 70 | 163* | 205* | 134* | 107 | . | .
Cc1cccc(Nc2nc3ccccc3s2)c1C | 0 | 9.2* | -9 | 101* | 158* | 174* | 218* | 151* | 108 | 50* | 72*
SMILES | PERK inhibitor | NF-kB expr up | MDM2 E3 inh | AHR activator | APP 5'UTR act | STAT1 act | STAT1 activ conf | NFkB act | STAT3 act 2 | AHR act confirm | PXR counter
C=CSc1sc(Cl)c(N2CCOCC2)c1[N+](=O)[O-] | 0 | 1.4 | -12 | 13 | 5 | 86 | . | . | . | . | .
c1ccc2oc(-c3ccc4nc[nH]c4c3)nc2c1 | 1 | 5.2* | -8 | 97* | 138* | 151* | 205* | 135* | 97 | 147* | 14*
CCCCOc1ccc(/C=C/C(=O)NC2=Nc3ccccc3NC(C)=C2C(=O)OCC)cc1OC | 0 | 0.98 | -20 | 7 | -11 | 96 | . | . | . | . | .
O=C(Nc1ccccc1)c1cc2ccccc2o1 | 0 | 8.8* | -54 | 93* | 230* | 153* | 227* | 134* | 99 | 68* | 21*
Fc1cccc2sc(Nc3nc4cc5c(cc4s3)OCO5)nc12 | 1 | 3.5* | -5 | 130* | 139* | 175* | 213* | 141* | 125* | 121* | 12*
O=C(CONS(=O)(=O)c1ccc(Cl)cc1)NCCNc1ncc(C(F)(F)F)cc1Cl | 1 | 0.83 | -23 | 0 | 6 | 97 | . | . | . | . | .
CCOC(=O)c1cccc(C2=CC(=O)C[C@H](c3ccc(Cl)cc3)C2)c1 | . | . | . | 0 | . | . | . | . | . | . | .
CC1CN(c2ccc(S(=O)(=O)N3CCCC3)cn2)CC(C)O1 (stereo unspecified) | -1 | . | -5 | 1 | . | . | . | . | . | . | .
Cc1ccc2nc(N/N=C/c3ccccc3F)nc(-c3ccccc3)c2c1 | 0 | 1.4 | -3 | 13 | 13 | 92 | . | . | . | . | .
COc1ccccc1-c1nc(-c2ccncc2)no1 | 1 | 2.3 | -11 | 80* | 106 | 159* | 188* | 131 | 111* | 83* | 35*
COc1cc(NC(=O)C2=COCCO2)c(OC)cc1Cl | . | . | . | 11 | . | . | . | . | . | . | .
CN1CCc2c(sc3c2C(=O)NC(c2ccccc2)N3)C1 (stereo unspecified) | 1 | 0.8 | -12 | 11 | -3 | 106 | . | . | . | . | .
CN(C)c1ccc(C(=O)/C=C/c2ccco2)cc1 | 1 | 5.6* | -39 | 8 | 204* | 168* | 178* | 120 | 122* | . | .
Cc1cccc2c1-c1sc(C(=O)Nc3nccs3)cc1CO2 | 0 | 2.2 | -21 | 149* | 96 | 160* | 190* | 127 | 94 | 110* | 22*
CCCc1nnc(NC(=O)Cn2c(=O)oc3cc(Br)ccc32)s1 | 1 | 1.1 | -18 | 1 | 12 | 113 | . | . | . | . | .
COC(=O)c1ccc(/C=N/Nc2nc(-c3ccc(C)cc3)cs2)cc1 | 1 | 1 | -12 | 28 | -1 | 98 | . | . | . | . | .
